Screens as filed in PubChem.
ABHD5 PLIN5 PPI = ABHD5-PLIN5 protein interaction inhibition; Q00G26+Q8WTS1; inhibition, % at 4 µM; hit rate 0.78% among 360,000; AID 602281; Split G. princeps luciferase complementation, luminescence, 4 h;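 active = inhibition above the mean inhibition across every tested compound plus 3 SD, cut at about 22% in these data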;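 note: 0% = DMSO only wells and the 100% control is not disclosed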
NOD2 RIPK2 PPI = blocks binding of human NOD2 to RIPK2. O43353. CHO BLA complementation NOD2-RIPK2, CCF4 ratio. inhibition, % at 4.98 µM. hit rate 0.38% among 360,000. AID 624267; in the data active = inhibition above about 21%;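 note: 0% = vehicle only and 100% = reference blocker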
TLR9-MyD88 inh = TLR9-MyD88 interaction inhibition | Q9NR96+Q99836 | CHO BLA complementation TLR9-MyD88, CCF4 FRET ratio | inhibition, % at 4.98 µM | hit rate 0.21% among 340,000;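 active = inhibition above the mean over all tested compounds plus 3 SD, cut at about 21% in these data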;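 note: 0% = DMSO only wells and 100% = clavulanate BLA inhibitor control wells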
Target sequence (Q99836 whole entry, looked up): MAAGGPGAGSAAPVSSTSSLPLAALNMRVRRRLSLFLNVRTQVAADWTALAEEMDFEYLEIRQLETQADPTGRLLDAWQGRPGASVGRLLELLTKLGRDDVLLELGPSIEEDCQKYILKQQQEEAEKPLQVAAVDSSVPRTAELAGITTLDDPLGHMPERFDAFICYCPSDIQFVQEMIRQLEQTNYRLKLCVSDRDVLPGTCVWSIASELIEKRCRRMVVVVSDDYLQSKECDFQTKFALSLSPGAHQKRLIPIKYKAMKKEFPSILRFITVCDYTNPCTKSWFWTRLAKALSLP
Target sequence (Q9NR96 whole entry, looked up): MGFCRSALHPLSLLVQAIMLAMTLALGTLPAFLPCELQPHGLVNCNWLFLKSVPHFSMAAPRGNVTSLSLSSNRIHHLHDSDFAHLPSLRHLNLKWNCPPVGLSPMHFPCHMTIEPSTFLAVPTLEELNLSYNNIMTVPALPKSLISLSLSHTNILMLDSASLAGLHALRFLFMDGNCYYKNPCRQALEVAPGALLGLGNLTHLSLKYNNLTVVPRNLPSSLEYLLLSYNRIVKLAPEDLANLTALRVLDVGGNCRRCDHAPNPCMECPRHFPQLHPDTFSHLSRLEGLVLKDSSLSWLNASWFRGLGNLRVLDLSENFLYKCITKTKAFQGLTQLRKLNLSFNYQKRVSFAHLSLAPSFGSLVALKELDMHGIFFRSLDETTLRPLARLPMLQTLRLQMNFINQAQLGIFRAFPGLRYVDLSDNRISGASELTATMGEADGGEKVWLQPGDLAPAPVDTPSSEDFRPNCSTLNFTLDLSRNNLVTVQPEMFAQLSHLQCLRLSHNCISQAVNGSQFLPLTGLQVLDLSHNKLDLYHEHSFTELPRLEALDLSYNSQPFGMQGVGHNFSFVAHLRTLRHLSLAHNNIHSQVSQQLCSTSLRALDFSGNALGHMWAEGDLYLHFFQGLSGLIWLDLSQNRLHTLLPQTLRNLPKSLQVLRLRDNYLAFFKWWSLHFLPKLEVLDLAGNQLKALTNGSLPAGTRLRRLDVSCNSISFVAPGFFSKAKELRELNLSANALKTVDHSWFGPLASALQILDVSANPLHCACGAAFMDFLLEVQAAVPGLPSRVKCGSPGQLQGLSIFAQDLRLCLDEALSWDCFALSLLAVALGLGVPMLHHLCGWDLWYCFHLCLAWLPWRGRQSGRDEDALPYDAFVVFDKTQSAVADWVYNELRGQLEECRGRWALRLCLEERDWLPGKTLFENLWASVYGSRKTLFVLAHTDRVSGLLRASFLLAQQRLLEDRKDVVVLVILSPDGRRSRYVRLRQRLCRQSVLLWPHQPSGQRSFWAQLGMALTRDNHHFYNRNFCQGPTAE
B2AR ag = activates human beta-2 adrenergic receptor causing internalization. P07550. Am2.2-beta2AR cells, FAP receptor internalization, flow cytometry. response, % (test concentration not listed). hit rate 0.43% among 340,000;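 active = response above a set limit, near 3 SD of response in nonfluorescent compounds, cut at about 42% in these data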
Dynein cargo inh = blocks dynein driven cargo transport along microtubules; z-score, hits read low; 3617.4 mouse cells, GR-EGFP nuclear translocation imaging; test concentration mostly 20 µM; stimulated with dexamethasone, 1 µM; active compounds read low; hit rate 0.47% among 220,000; AID 1381;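 active = plate z-score of nuclear minus cytoplasmic receptor signal below a set negative limit, without overly bright fluorescence or cell loss, cut at about -3.5 in these data, passing the limit was not always enough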;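 note: z-score of nuclear minus cytoplasmic ring GR-EGFP intensity difference per well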
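Schedule: 48 h induction, then 1 h compound, then 30 min agonist, 37 °C. Buffer or medium: tetracycline-free induction medium containing charcoal-stripped FBS. Reagent: 1.0 µM final dexamethasone stimulus. Evaluation: nuclear versus cytoplasmic GR-EGFP signal, averaged per well. Signal: high-content fluorescence imaging after fixation.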
TLR4-MyD88 BLA = blocks binding of human TLR4 to MyD88 | HeLa CL3-4 TLR4/MyD88 BLA complementation, FRET ratio | hit rate 0.18% among 200,000 | O00206+Q99836 | inhibition, % at 8.4 µM; in the data active = inhibition above about 25%;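 note: 0% = vehicle and 100% = reference inhibitor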
The depositor's hits bear a star; · = not tested or not shown; ! = a repeat was not active. Compounds with a hit are over-represented: about 1.6% of the library has one in this group of screens.

SMILES	ABHD5 PLIN5 PPI	NOD2 RIPK2 PPI	TLR9-MyD88 inh	B2AR ag	Dynein cargo inh	TLR4-MyD88 BLA
CC(C)Oc1ccc(/C=C/C(=O)NCC2COc3ccccc3O2)cc1 (configuration not stated)	-9.7	6.0	0.1	58.4*	-1.24	·
CCSc1ncnc2c1oc1ccccc12	3.9	-3.3	13.3	-3.2	-0.695	-12.7
Cc1c(Br)c([N+](=O)[O-])nn1CCCC(=O)Nc1sc2c(c1C(N)=O)CCC(C)C2 (configuration not stated)	1.8	-1.8	-11.9	-12.4	-0.369	-4.8
CCOc1cc(N2CCOCC2)c(OCC)cc1NS(=O)(=O)c1ccc2c(c1)CC(=O)N2	-5.5	-2.9	-1.8	·	·	·
Cc1cccc(C)c1NC(=O)COC(=O)/C=C/c1ccc(S(=O)(=O)N2CCOCC2)cc1	-9.0	4.9	-7.1	4.9	·	·
O=C1C2C3C=CC(C3)C2C(=O)N1CCCCCCN1C(=O)C2C3C=CC(C3)C2C1=O (configuration not stated)	-1.5	-4.1	-15.4	-3.9	2.01	-1.1
O=C1/C(=C/c2cccnc2)CCC/C1=C\c1cccnc1	·	·	·	·	-0.23	7.4
CCOC(=O)CSc1nc2sc(C)c(C)c2c(=O)[nH]1	8.8	-3.0	-9.2	4.8	-0.543	-1.3
CN1CCc2c(sc3nc(SCC(N)=O)n(-c4ccccc4)c(=O)c23)C1	-5.9	-10.0	-5.7	1.9	0.504	6.1
Cc1ccc(S(=O)(=O)Oc2ccc(/C=C3/C(=N)N4C(=NC3=O)SN=C4S(C)(=O)=O)cc2)cc1	2.4	-4.0	-6.2	-5.7	·	·
CN(C)CC(CCC(CN(C)C)C(=O)c1ccccc1)C(=O)c1ccccc1 (configuration not stated)	41.4*	59.7*	14.0	40.8	-5*	·
CCOC(=O)COc1ccc(/C=C2\NC(=S)N(CC)C2=O)cc1	1.5	-18.9	2.1	65.8*	-0.289	10.8
Cc1nn(-c2ccccc2)c(Cl)c1/C=N/NC(=O)c1cccnc1	0.0	19.5	-16.4	50.0*	0.126	-5.0
CCCCN(CCCC)C(=O)c1cc(Cl)ccc1[N+](=O)[O-]	19.4	-4.9	-7.2	4.3	0.295	6.7
O=C(c1ccccc1)N1CCN(C(=O)c2nn3c(C(F)(F)F)cc(-c4ccco4)nc3c2Br)CC1	22.3*	-4.4	-10.2	-4.7	·	·
COc1ccc(NS(=O)(=O)c2cc([N+](=O)[O-])ccc2N/N=C\c2c(C)[nH]c3ccccc23)cc1	-2.5	9.3	5.6	-578.5	-0.184	10.2
O=C(CCCn1cnc([N+](=O)[O-])n1)Nc1ccc(Cl)c(Cl)c1	27.8*	-3.1	7.9	4.8	-0.753	1.1
O=C1C=CC(c2c[nH]c3ccccc23)CC1 (configuration not stated)	22.6*	-8.1	·	·	·	·
Cc1cc2c(=O)n(Cc3ccco3)c(SCC(=O)c3ccc(Cl)s3)nc2s1	4.4	-3.3	1.9	52.1*	0.983	-15.3
CCN1CCN(c2nc(N)c([N+](=O)[O-])c(Nc3ccc(C)c(C)c3)n2)CC1	0.8	-4.4	-11.9	62.5*	-0.206	2.2
Cn1c(N)c(C(=O)CCl)c(=O)n(Cc2ccccc2)c1=O	8.0	-2.5	1.3	-1.7	-5.95*	-7.8
Cc1cc(=O)oc2c(C)c(OC(C)C(=O)Nc3ccc(N4CCC(C)CC4)cc3)ccc12 (configuration not stated)	2.7	-19.0	-25.5	82.5*	·	·
OC(c1cc(-c2ccc(C(F)(F)F)cc2)nc(C(F)(F)F)c1)C1CCCCN1 (configuration not stated)	-13.9	16.2	12.0	30.3	-3.54	·
Cc1cccc(N2C(=O)CC(Sc3ncn[nH]3)C2=O)c1 (configuration not stated)	3.1	-3.1	-5.0	2.2	-0.98	6.7
Cc1cccc2sc(NNC(=O)c3ccc(S(=O)(=O)N4CCc5ccccc5C4)cc3)nc12	23.3*	11.1	5.7	22.1	2.89	9.1
SMILES	ABHD5 PLIN5 PPI	NOD2 RIPK2 PPI	TLR9-MyD88 inh	B2AR ag	Dynein cargo inh	TLR4-MyD88 BLA
CN1C(=O)c2ccccc2Sc2ccc(NC(=O)NC3CC3)cc21	25.3*	-7.1	-2.5	-4.0	0.0688	-5.3
CCn1c(SCC(=O)Nc2ccc3c(c2)c2ccccc2n3CC)nnc1-c1ccco1	46.0*	-3.2	2.7	6.8	-0.673	11.7
COc1cc(Cl)ccc1OC1(C)CCN(Cc2cccc(OC)c2OC)C1 (configuration not stated)	-1.1	-7.7	·	·	·	·
Clc1ccc(-c2nnc3sc(-c4ccc(Br)o4)nn23)cc1	0.6	-4.6	3.1	-312.8	-0.895	4.6
C=Cc1c(C)c2cc3[nH]c(cc4nc(cc5nc(cc1[nH]2)C(C)=C5CCC(=O)O)C(CCC(=O)O)=C4C)c(C)c3C=C	5.5	-0.9	-5.7	45.4*!	·	·
COC(=O)c1ccccc1NC1=C/C(=N\S(=O)(=O)c2ccc(C(=O)O)cc2)c2ccccc2C1=O	-12.5	0.6	-5.7	60.5*	·	·
O=C(Cc1cccc([N+](=O)[O-])c1)Nc1cccc(C(=O)N2CCCC2)c1	2.5	-10.4	-0.6	8.2	·	·
COCCNC(=O)/C(C#N)=C/c1ccc(N2CCOCC2)o1	10.4	-2.8	4.2	3.9	-0.501	0.3
CC(C)Cc1ccc(C(C)/C=C2/CCC(CN3CCCCC3)C2=O)cc1 (configuration not stated)	22.5*	5.5	-1.2	25.1	·	·
COc1cc(OC)c2c(-c3ccccc3)cc(=O)oc2c1C(CCN1CCCC1)c1ccc2c(c1)OCO2 (configuration not stated)	22.0*	-5.6	-10.7	18.6	0.758	·
Cc1cc(=O)oc2c(N)nccc12	22.1*	-10.6	·	·	·	·
COCCOC(=O)c1c(C)oc2ccc(O)c(CN3CCC(C)CC3)c12 (tested in a mixture with another compound)	-1.7	-11.7	2.9	-3.3	·	·
O=C(c1cc(Br)c(Br)s1)N1CCc2ccccc2C1	-4.8	1.5	-3.3	-4.3	·	·
O=C1C=CC(=O)N1CCCCCCN1C(=O)C=CC1=O	·	·	·	·	-4.01*	-5.2
Cc1ccc(N=CC=C2OC(C)(C)C(C)(C)O2)c(C)c1	1.9	-3.3	1.7	2.5	-0.272	5.0
O=C(/C=C/c1ccccc1)CCN1CCCCC1	22.8*	-2.4	-5.3	44.4*	·	·
CN(C)c1ccc(/C=C2\SC(=O)N(CC(O)Cn3c4ccccc4c4ccccc43)C2=O)cc1 (configuration not stated)	-8.0	0.8	7.3	-23.6	-0.665	5.7
COC(=O)c1cn[nH]c1NC(=S)Nc1ccccc1C	1.3	-0.3	0.1	1.6	-0.368	-5.6
COc1ccc(COC[B-](F)(F)F)cc1	1.2	-7.9	-7.0	·	·	·
Cc1ccc(Cc2c(-c3ccco3)nc3ccc(Br)cn23)cc1	58.1*	5.3	·	·	·	·
CCC1SC(C)C/C(=N/NC(N)=O)C1C (configuration not stated)	-1.6	3.3	-13.5	-2.0	0.108	·
O=C1c2c(-c3ccc(Br)cc3)noc2CCN1Cc1cn(-c2ccc(Cl)cc2)nn1	2.0	-7.0	·	·	·	·
O=C(/C=C/c1cccnc1)c1ccc(NC(=O)c2cccc(Br)c2)cc1	50.0*	15.0	-0.1	8.2	-0.141	0.3
FC(F)c1nc2nc(Cl)c(Cl)nc2[nH]1	1.6	-7.5	-7.7	·	·	·
